# From ChEMBL document CHEMBL1150832, “Phenylnaphthalene compounds from the subterranean part of Vitex rotundifolia and their antibacterial activity against methicillin-resistant Staphylococcus aureus” (2001)
# Calls of active or inactive are those of the source. The rule behind the calls is not given here.
# Experiments:
# Staphylococcus aureus [1] = experiment: Antimicrobial activity against methicillin-sensitive Staphylococcus aureus ATCC 6538 at 100 ug after 20 hrs by agar plate diffusion assay; assay type: functional, organism-based
# Method in brief: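 Agar disk diffusion. Cells were grown on Mueller-Hinton agar at 37 °C for 24 h, resuspended in Mueller-Hinton broth to 108 CFU/mL and incubated again. They were then diluted to 105 CFU/mL and used to inoculate Mueller-Hinton agar plates. 6 mm disks loaded with 100 µg compound were placed on the plates and incubated 20 h at 37 °C. Inhibition zones >10 mm were scored positive.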
# Staphylococcus aureus [2] = experiment: Antimicrobial activity against methicillin-resistant Staphylococcus aureus 0002 at 100 ug after 20 hrs by agar plate diffusion assay; assay type: functional, organism-based
# Method in brief: (§1)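 Disk diffusion against MRSA clinical isolates from Tokushima University Hospital. Cells were grown on Mueller-Hinton agar at 37 °C for 24 h, resuspended in Mueller-Hinton broth, and diluted to 10^5 CFU/mL to seed Mueller-Hinton agar plates. 6 mm disks loaded with 100 µg compound were incubated 20 h at 37 °C. Inhibition zones over 10 mm in diameter were scored positive.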
# Staphylococcus aureus [3] = experiment: Antimicrobial activity against methicillin-resistant Staphylococcus aureus 0018 at 100 ug after 20 hrs by agar plate diffusion assay; assay type: functional, organism-based; method in brief: as §1
# Staphylococcus aureus [4] = experiment: Antimicrobial activity against methicillin-resistant Staphylococcus aureus 0003 after 20 hrs by serial twofold dilution method; assay type: functional; conditions: Staphylococcus aureus, 0003, 20 h
# Method in brief: (§2)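 Agar dilution MIC on Mueller-Hinton agar, following the Japanese Society for Antimicrobial Chemotherapy (1981) method. MRSA clinical isolates from Tokushima University Hospital were grown on Mueller-Hinton agar at 37 °C for 24 h, then resuspended in Mueller-Hinton broth. Suspensions of 1 × 10^6 CFU/mL were spotted with a replicating device. Plates were read after 20 h at 37 °C.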
# Staphylococcus aureus [5] = experiment: Antimicrobial activity against methicillin-resistant Staphylococcus aureus 0021 at 100 ug after 20 hrs by agar plate diffusion assay; assay type: functional, organism-based; method in brief: as §1
# Staphylococcus aureus [6] = experiment: Antimicrobial activity against methicillin-resistant Staphylococcus aureus 0012 after 20 hrs by serial twofold dilution method; assay type: functional; conditions: Staphylococcus aureus, 0012, 20 h; method in brief: as §2
# Staphylococcus aureus [7] = experiment: Antimicrobial activity against methicillin-resistant Staphylococcus aureus 0016 at 100 ug after 20 hrs by agar plate diffusion assay; assay type: functional, organism-based; method in brief: as §1
# Staphylococcus aureus [8] = experiment: Antimicrobial activity against methicillin-resistant Staphylococcus aureus 0001 after 20 hrs by serial twofold dilution method; assay type: functional; conditions: Staphylococcus aureus, 0001, 20 h; method in brief: as §2
# Staphylococcus aureus [9] = experiment: Antimicrobial activity against methicillin-resistant Staphylococcus aureus 0003 at 100 ug after 20 hrs by agar plate diffusion assay; assay type: functional, organism-based; method in brief: as §1
# Staphylococcus aureus [10] = experiment: Antimicrobial activity against methicillin-resistant Staphylococcus aureus 0017 at 100 ug after 20 hrs by agar plate diffusion assay; assay type: functional, organism-based; method in brief: as §1
# Staphylococcus aureus [11] = experiment: Antimicrobial activity against methicillin-resistant Staphylococcus aureus 0013 after 20 hrs by serial twofold dilution method; assay type: functional; conditions: Staphylococcus aureus, 0013, 20 h; method in brief: as §2
# Staphylococcus aureus [12] = experiment: Antimicrobial activity against methicillin-resistant Staphylococcus aureus 0009 after 20 hrs by serial twofold dilution method; assay type: functional; conditions: Staphylococcus aureus, 0009, 20 h; method in brief: as §2
# Staphylococcus aureus [13] = experiment: Antimicrobial activity against methicillin-resistant Staphylococcus aureus 0018 after 20 hrs by serial twofold dilution method; assay type: functional; conditions: Staphylococcus aureus, 0018, 20 h; method in brief: as §2
# Staphylococcus aureus [14] = experiment: Antimicrobial activity against methicillin-resistant Staphylococcus aureus 0019 at 100 ug after 20 hrs by agar plate diffusion assay; assay type: functional, organism-based; method in brief: as §1
# Staphylococcus aureus [15] = experiment: Antimicrobial activity against methicillin-resistant Staphylococcus aureus 0017 after 20 hrs by serial twofold dilution method; assay type: functional; conditions: Staphylococcus aureus, 0017, 20 h; method in brief: as §2
# Staphylococcus aureus [16] = experiment: Antimicrobial activity against methicillin-resistant Staphylococcus aureus 0009 at 100 ug after 20 hrs by agar plate diffusion assay; assay type: functional, organism-based; method in brief: as §1
# Staphylococcus aureus [17] = experiment: Antimicrobial activity against methicillin-resistant Staphylococcus aureus 0019 after 20 hrs by serial twofold dilution method; assay type: functional; conditions: Staphylococcus aureus, 0019, 20 h; method in brief: as §2
# Staphylococcus aureus [18] = experiment: Antimicrobial activity against methicillin-resistant Staphylococcus aureus 0004 after 20 hrs by serial twofold dilution method; assay type: functional; conditions: Staphylococcus aureus, 0004, 20 h; method in brief: as §2
# Staphylococcus aureus [19] = experiment: Antimicrobial activity against methicillin-resistant Staphylococcus aureus 0006 after 20 hrs by serial twofold dilution method; assay type: functional; conditions: Staphylococcus aureus, 0006, 20 h; method in brief: as §2
# Staphylococcus aureus [20] = experiment: Antimicrobial activity against methicillin-resistant Staphylococcus aureus 0020 after 20 hrs by serial twofold dilution method; assay type: functional; conditions: Staphylococcus aureus, 0020, 20 h; method in brief: as §2
# Staphylococcus aureus [21] = experiment: Antimicrobial activity against methicillin-resistant Staphylococcus aureus 0012 at 100 ug after 20 hrs by agar plate diffusion assay; assay type: functional, organism-based; method in brief: as §1
# Staphylococcus aureus [22] = experiment: Antimicrobial activity against methicillin-resistant Staphylococcus aureus 0007 after 20 hrs by serial twofold dilution method; assay type: functional; conditions: Staphylococcus aureus, 0007, 20 h; method in brief: as §2
# Staphylococcus aureus [23] = experiment: Antimicrobial activity against methicillin-resistant Staphylococcus aureus 0016 after 20 hrs by serial twofold dilution method; assay type: functional; conditions: Staphylococcus aureus, 0016, 20 h; method in brief: as §2
# Staphylococcus aureus [24] = experiment: Antimicrobial activity against methicillin-resistant Staphylococcus aureus 0005 after 20 hrs by serial twofold dilution method; assay type: functional; conditions: Staphylococcus aureus, 0005, 20 h; method in brief: as §2
# Staphylococcus aureus [25] = experiment: Antimicrobial activity against methicillin-resistant Staphylococcus aureus 0005 at 100 ug after 20 hrs by agar plate diffusion assay; assay type: functional, organism-based; method in brief: as §1
# Staphylococcus aureus [26] = experiment: Antimicrobial activity against methicillin-resistant Staphylococcus aureus 0021 after 20 hrs by serial twofold dilution method; assay type: functional; conditions: Staphylococcus aureus, 0021, 20 h; method in brief: as §2
# Staphylococcus aureus [27] = experiment: Antimicrobial activity against methicillin-resistant Staphylococcus aureus 0007 at 100 ug after 20 hrs by agar plate diffusion assay; assay type: functional, organism-based; method in brief: as §1
# Staphylococcus aureus [28] = experiment: Antimicrobial activity against methicillin-resistant Staphylococcus aureus 0022 at 100 ug after 20 hrs by agar plate diffusion assay; assay type: functional, organism-based; method in brief: as §1
# Staphylococcus aureus [29] = experiment: Antimicrobial activity against methicillin-resistant Staphylococcus aureus 0001 at 100 ug after 20 hrs by agar plate diffusion assay; assay type: functional, organism-based; method in brief: as §1
# Staphylococcus aureus [30] = experiment: Antimicrobial activity against methicillin-resistant Staphylococcus aureus 0020 at 100 ug after 20 hrs by agar plate diffusion assay; assay type: functional, organism-based; method in brief: as §1
# Staphylococcus aureus [31] = experiment: Antimicrobial activity against methicillin-resistant Staphylococcus aureus 0008 after 20 hrs by serial twofold dilution method; assay type: functional; conditions: Staphylococcus aureus, 0008, 20 h; method in brief: as §2
# Staphylococcus aureus [32] = experiment: Antimicrobial activity against methicillin-resistant Staphylococcus aureus 0004 at 100 ug after 20 hrs by agar plate diffusion assay; assay type: functional, organism-based; method in brief: as §1
# Staphylococcus aureus [33] = experiment: Antimicrobial activity against methicillin-resistant Staphylococcus aureus 0022 after 20 hrs by serial twofold dilution method; assay type: functional; conditions: Staphylococcus aureus, 0022, 20 h; method in brief: as §2
# Staphylococcus aureus [34] = experiment: Antimicrobial activity against methicillin-resistant Staphylococcus aureus 0008 at 100 ug after 20 hrs by agar plate diffusion assay; assay type: functional, organism-based; method in brief: as §1
# Staphylococcus aureus [35] = experiment: Antimicrobial activity against methicillin-resistant Staphylococcus aureus 0013 at 100 ug after 20 hrs by agar plate diffusion assay; assay type: functional, organism-based; method in brief: as §1
# Staphylococcus aureus [36] = experiment: Antimicrobial activity against methicillin-resistant Staphylococcus aureus 0006 at 100 ug after 20 hrs by agar plate diffusion assay; assay type: functional, organism-based; method in brief: as §1
# Staphylococcus aureus [37] = experiment: Antimicrobial activity against methicillin-resistant Staphylococcus aureus 0002 after 20 hrs by serial twofold dilution method; assay type: functional; conditions: Staphylococcus aureus, 0002, 20 h; method in brief: as §2
SMILES,Activity (Staphylococcus aureus [1]),Activity (Staphylococcus aureus [2]),MIC (Staphylococcus aureus [4]),MIC (Staphylococcus aureus [6]),MIC (Staphylococcus aureus [8]),MIC (Staphylococcus aureus [11]),MIC (Staphylococcus aureus [12]),MIC (Staphylococcus aureus [13]),MIC (Staphylococcus aureus [15]),MIC (Staphylococcus aureus [17]),MIC (Staphylococcus aureus [18]),MIC (Staphylococcus aureus [19]),MIC (Staphylococcus aureus [20]),MIC (Staphylococcus aureus [22]),MIC (Staphylococcus aureus [23]),MIC (Staphylococcus aureus [24]),MIC (Staphylococcus aureus [26]),MIC (Staphylococcus aureus [31]),MIC (Staphylococcus aureus [33]),MIC (Staphylococcus aureus [37]),other results
COc1ccc(-c2cc(C=O)cc3ccc(O)c(OC)c23)cc1OC,inactive,,,,,,,,,,,,,,,,,,,,
COc1cc(-c2c3c(cc4cc(OC)c(O)cc24)C(=O)OC3)ccc1O [DETETRAHYDROCONIDENDRIN],inactive,Active,8 µg/mL,> 64 µg/mL,> 64 µg/mL,> 64 µg/mL,> 64 µg/mL,> 64 µg/mL,> 64 µg/mL,> 64 µg/mL,> 64 µg/mL,8 µg/mL,4 µg/mL,16 µg/mL,16 µg/mL,8 µg/mL,> 64 µg/mL,8 µg/mL,> 64 µg/mL,8 µg/mL,Activity (Staphylococcus aureus [3]): Active; Activity (Staphylococcus aureus [5]): Active; Activity (Staphylococcus aureus [7]): Active; Activity (Staphylococcus aureus [9]): Active; Activity (Staphylococcus aureus [10]): Active; Activity (Staphylococcus aureus [14]): Active; Activity (Staphylococcus aureus [16]): Active; Activity (Staphylococcus aureus [21]): Active; Activity (Staphylococcus aureus [25]): Active; Activity (Staphylococcus aureus [27]): Active; Activity (Staphylococcus aureus [28]): Active; Activity (Staphylococcus aureus [29]): Active; Activity (Staphylococcus aureus [30]): Active; Activity (Staphylococcus aureus [32]): Active; Activity (Staphylococcus aureus [34]): Active; Activity (Staphylococcus aureus [35]): Active; Activity (Staphylococcus aureus [36]): Active
COc1cc2c(cc1OC)C(O)c1c(C=O)cc3ccc(O)c(OC)c3c1-2 (stereo unspecified) [VITROFOLAL C],inactive,Active,> 64 µg/mL,> 64 µg/mL,> 64 µg/mL,> 64 µg/mL,> 64 µg/mL,> 64 µg/mL,> 64 µg/mL,> 64 µg/mL,> 64 µg/mL,64 µg/mL,64 µg/mL,64 µg/mL,64 µg/mL,64 µg/mL,> 64 µg/mL,64 µg/mL,> 64 µg/mL,64 µg/mL,Activity (Staphylococcus aureus [3]): Active; Activity (Staphylococcus aureus [5]): Active; Activity (Staphylococcus aureus [7]): Active; Activity (Staphylococcus aureus [9]): Active; Activity (Staphylococcus aureus [10]): Active; Activity (Staphylococcus aureus [14]): Active; Activity (Staphylococcus aureus [16]): Active; Activity (Staphylococcus aureus [21]): Active; Activity (Staphylococcus aureus [25]): Active; Activity (Staphylococcus aureus [27]): Active; Activity (Staphylococcus aureus [28]): Active; Activity (Staphylococcus aureus [29]): Active; Activity (Staphylococcus aureus [30]): Active; Activity (Staphylococcus aureus [32]): Active; Activity (Staphylococcus aureus [34]): Active; Activity (Staphylococcus aureus [35]): Active; Activity (Staphylococcus aureus [36]): Active
COc1cc2c(cc1OC)-c1c(c(C=O)cc3ccc(O)c(OC)c13)C2=O [VITROFOLAL D],inactive,Active,32 µg/mL,> 64 µg/mL,> 64 µg/mL,> 64 µg/mL,> 64 µg/mL,> 64 µg/mL,> 64 µg/mL,> 64 µg/mL,> 64 µg/mL,16 µg/mL,16 µg/mL,16 µg/mL,16 µg/mL,16 µg/mL,> 64 µg/mL,16 µg/mL,> 64 µg/mL,16 µg/mL,Activity (Staphylococcus aureus [3]): Active; Activity (Staphylococcus aureus [5]): Active; Activity (Staphylococcus aureus [7]): Active; Activity (Staphylococcus aureus [9]): Active; Activity (Staphylococcus aureus [10]): Active; Activity (Staphylococcus aureus [14]): Active; Activity (Staphylococcus aureus [16]): Active; Activity (Staphylococcus aureus [21]): Active; Activity (Staphylococcus aureus [25]): Active; Activity (Staphylococcus aureus [27]): Active; Activity (Staphylococcus aureus [28]): Active; Activity (Staphylococcus aureus [29]): Active; Activity (Staphylococcus aureus [30]): Active; Activity (Staphylococcus aureus [32]): Active; Activity (Staphylococcus aureus [34]): Active; Activity (Staphylococcus aureus [35]): Active; Activity (Staphylococcus aureus [36]): Active
COc1cc(-c2cc(C=O)cc3cc(OC)c(O)cc23)ccc1O [VITROFOLAL E],inactive,,> 64 µg/mL,> 64 µg/mL,> 64 µg/mL,> 64 µg/mL,> 64 µg/mL,> 64 µg/mL,> 64 µg/mL,> 64 µg/mL,> 64 µg/mL,> 64 µg/mL,64 µg/mL,> 64 µg/mL,> 64 µg/mL,> 64 µg/mL,> 64 µg/mL,> 64 µg/mL,> 64 µg/mL,> 64 µg/mL,
